Data set [1] concerns the target T1, Peroxisome proliferator-activated receptor gamma (Homo sapiens) (UniProt P37231).
T1 sequence (whole entry): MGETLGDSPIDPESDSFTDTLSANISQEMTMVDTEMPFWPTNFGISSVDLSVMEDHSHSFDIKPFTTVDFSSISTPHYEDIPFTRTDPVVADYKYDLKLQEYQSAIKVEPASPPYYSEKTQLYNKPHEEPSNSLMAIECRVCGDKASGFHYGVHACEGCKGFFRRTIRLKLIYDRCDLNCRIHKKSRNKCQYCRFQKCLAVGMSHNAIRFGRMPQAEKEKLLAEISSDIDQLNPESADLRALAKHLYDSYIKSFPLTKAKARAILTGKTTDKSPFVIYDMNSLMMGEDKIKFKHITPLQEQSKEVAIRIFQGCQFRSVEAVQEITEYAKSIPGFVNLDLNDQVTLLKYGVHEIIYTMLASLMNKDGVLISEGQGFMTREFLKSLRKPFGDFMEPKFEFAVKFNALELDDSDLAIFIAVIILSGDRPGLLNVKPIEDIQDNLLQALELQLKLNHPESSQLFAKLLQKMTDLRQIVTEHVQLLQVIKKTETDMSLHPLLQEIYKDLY
Nature of the data set: Agonist activity determined in peroxisome proliferator activated receptor gamma using PPAR gamma-Gal4 Luciferase cotransfection assay. In kind it is functional. In short, it runs like this: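 HEK293 cells grown in DMEM/F-12 with 10% FBS and glutamine, co-transfected (DMRIE-C) with PPARg-Gal4 receptor and Gal4-luciferase reporter DNA. Next day, medium switched to 5% charcoal-treated FBS; after 6 h cells seeded and incubated overnight at 37°C. Compound exposure 24 h at 37°C, 5% CO2; luciferase read by Steady-Glo. Values are the mean of two experiments.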

The target in data set [2] is T1, Peroxisome proliferator-activated receptor gamma (Homo sapiens). The experiment in a line: Functional potency was determined in pooled human preadipocytes by measurement of PPARg aP2 gene induction. Format: cell-based. An outline of the steps:
(§1)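 Pooled human preadipocytes treated with compound. Induction of the aP2 gene was quantified by a branched DNA technique. EC50 values are the mean of two experiments.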

A short description of data set [3]: Half life period in human hepatic S9 fraction was determined. Format: ADME, subcellular. To be noted: liver S9 fraction.
A short description of data set [4]: Half life period in human liver microsome was determined. Format: ADME. Particulars: liver microsomes. (Liver microsomes are a subcellular fraction often used to study metabolism.)
The test system of data set [5] is Rattus norvegicus. The experiment in a line: Oral bioavailability after administration (30 mg/kg) in rat; good. In kind it is ADME, organism-based. Particulars: in vivo.
Another data set relates to Mus musculus. The experiment in a line: Decrease in plasma glucose in db/db mice after 5 days of 30 mg/kg oral administration. Format: functional.
Data set [6] has as its system Rattus norvegicus. The experiment in a line: Area under curve (AUC0-24 h) after administration (30 mg/kg) in rat. In kind it is ADME, organism-based. Set-up: dose 30 mg/kg, time < 24 hr. To be noted: in vivo.
The nature of data set [7]: Half life period after administration (30 mg/kg) in rat. In kind it is ADME, organism-based. To be noted: in vivo.
Data set [8] deals with T1, Peroxisome proliferator-activated receptor gamma (Homo sapiens). Nature of the data set: PPAR gamma mediated aP2 gene induction in pooled human preadipocytes. In kind it is functional, cell-based. In short, it runs like this:
as §1

As for `O=C(O)Cc1ccccc1OCCC1Oc2ccccc2N(Cc2ccc(Cl)c(Cl)c2)C1=O` (stereo not drawn), the Activity in data set [1] came to 0.96 µM; in data set [2], 2.6 µM.

Take `Cc1ccc2c(c1)OC(CCOc1ccccc1CC(=O)O)C(=O)N2Cc1ccc(Cl)cc1` (stereo not drawn): the values for the Activity in data set [1] and in data set [2] were 2.1 µM and 4.2 µM, respectively.

As for `O=C(O)Cc1ccccc1OCCC1CN(Cc2ccc(Cl)c(Cl)c2)c2ccccc2O1` (stereo not drawn), the Activity is greater than 5 µM in [1] and greater than 10 µM in data set [2].

As to `O=C(O)Cc1ccccc1OCCC1Oc2ccccc2N(CCc2ccc(Cl)c(Cl)c2)C1=O` (stereo not drawn), the Activity in data set [1] is greater than 5 µM; in [2], greater than 10 µM.

In data set [2], `CN(CCOc1ccc(CC2SC(=O)NC2=O)cc1)c1ccccn1` (stereo not drawn) yielded an Activity of 0.12 µM.

On to `O=C(O)Cc1cccc(OCCC2Oc3ccccc3N(Cc3ccc(Cl)cc3)C2=O)c1` (stereo not drawn), for which the results for the Activity in data set [1] and in data set [2] were greater than 5 µM and greater than 10 µM, respectively.

For orientation: half-life means the time needed for the level to fall by half in the phase considered. A higher half-life goes with slow loss. By AUC is commonly meant the area under the concentration-time curve, a measure of exposure. Higher therefore signals high exposure. With `O=C(O)Cc1ccccc1OCCC1Oc2ccccc2N(Cc2ccc(Cl)cc2)C1=O` (stereo not drawn), the half-life is greater than 0.833 h in [3], greater than 0.833 h in [4] and 20 h in data set [7]. Further, the Activity in data set [1] is 1.3 µM; in [2], 2.1 µM. Further, the F result in the data set with Rattus norvegicus [5] was “Active”. Moreover, in the data set with Mus musculus, the Glucose level worked out at 27%. In addition, the AUC in the data set on Rattus norvegicus [6] turned out to be 308 µM·h.

Consider `O=C(O)Cc1ccccc1OCCC1Oc2cc(F)ccc2N(Cc2ccc(Cl)cc2)C1=O` (stereo not drawn), for which the Activity in [1] is greater than 5 µM; in data set [2], greater than 10 µM.

As to `O=C(O)c1ccccc1OCCC1Oc2ccccc2N(Cc2ccc(Cl)cc2)C1=O` (stereo not drawn), the values for the Activity in [1] and in data set [2] were greater than 5 µM and greater than 10 µM, respectively.

As for `O=C(O)Cc1ccccc1OCCC1Oc2ccccc2N(Cc2ccc(C(F)(F)F)cc2)C1=O` (stereo not drawn), the Activity in data set [1] was found to be 0.5 µM; in [2], 0.51 µM.

As to `O=C(O)Cc1cccc(OCCC2Oc3ccccc3N(Cc3cccc(Cl)c3)C2=O)c1` (stereo not drawn), the Activity in [1] was greater than 5 µM; in data set [2], greater than 10 µM. This compound also displayed a Fold induction in data set [8] of 5.5.

Take `O=C(O)CCc1ccccc1OCCC1Oc2ccccc2N(Cc2ccc(Cl)cc2)C1=O` (stereo not drawn): the Activity is greater than 5 µM in [1] and greater than 10 µM in data set [2].

For `O=C(O)Cc1ccccc1OCCC1Oc2ccccc2N(Cc2ccc(F)c(F)c2)C1=O` (stereo not drawn), the Activity worked out at 0.59 µM in data set [1] and 1.3 µM in data set [2].

As for `COc1ccc2c(c1)N(Cc1ccc(Cl)cc1)C(=O)C(CCOc1ccccc1CC(=O)O)O2` (stereo not drawn), the results for the Activity in data set [1] and in data set [2] were 1.8 µM and 6 µM, respectively.

As for `O=C(O)Cc1ccccc1OCCC1Oc2cc3ccccc3cc2N(Cc2ccc(Cl)cc2)C1=O` (stereo not drawn), the Activity in [1] is greater than 5 µM; in data set [2], greater than 10 µM.

As to `O=C(O)CCc1cccc(OCCC2Oc3ccccc3N(Cc3cccc(Cl)c3)C2=O)c1` (stereo not drawn), in data set [8], the Fold induction is 5.6.

For `O=C(O)Cc1ccccc1OCCC1Oc2ccccc2N(Cc2ccc3c(c2)OCO3)C1=O` (stereo not drawn), the Activity was found to be 1.1 µM in data set [1] and 4.4 µM in [2].

As for `O=C(O)Cc1ccc(OCCC2Oc3ccccc3N(Cc3cccc(Cl)c3)C2=O)cc1` (stereo not drawn), the Fold induction in data set [8] worked out at 3.2.

For the compound `O=C(O)Cc1ccccc1OCCC1Oc2ccccc2N(Cc2ccc(F)cc2)C1=O` (stereo not drawn), the Activity in data set [1] was 1.1 µM; in [2] it was 3.2 µM.

Compound `O=C(O)CCc1ccc(OCCC2Oc3ccccc3N(Cc3cccc(Cl)c3)C2=O)cc1` (stereo not drawn) showed a Fold induction in data set [8] of 3.6.

As for `O=C(O)Cc1ccccc1OCCC1Oc2ccccc2N(Cc2cccc(Cl)c2)C1=O` (stereo not drawn), the Activity came to 1.9 µM in [1] and 2.4 µM in data set [2]. In addition, the Fold induction in [8] turned out to be 6.2.

In the case of `O=C(O)Cc1ccccc1OCCC1Oc2ccccc2N(Cc2ccccc2)C1=O` (stereo not drawn), the Activity is greater than 5 µM in [1] and 4.6 µM in data set [2].

On to `O=C(O)Cc1ccccc1OCCC1Oc2ccc(C(=O)O)cc2N(Cc2ccc(Cl)cc2)C1=O` (stereo not drawn), for which the Activity is greater than 5 µM in [1] and greater than 10 µM in data set [2].

As to `Cc1ccc(CN2C(=O)C(CCOc3ccccc3CC(=O)O)Oc3ccccc32)cc1` (stereo not drawn), the values for the Activity in data set [1] and in [2] were 2 µM and 5 µM, respectively.

As to `COc1ccc(CN2C(=O)C(CCOc3ccccc3CC(=O)O)Oc3ccccc32)cc1` (stereo not drawn), the figures for the Activity in [1] and in [2] were 0.52 µM and 5.4 µM, respectively.

As for `O=C(O)Cc1ccccc1OCCC1Oc2ccccc2N(c2ccc(Cl)c(Cl)c2)C1=O` (stereo not drawn), the Activity in data set [1] worked out at 0.57 µM; in data set [2], 5.9 µM.

On to `CC(=O)c1ccc2c(c1)OC(CCOc1ccccc1CC(=O)O)C(=O)N2Cc1ccc(Cl)cc1` (stereo not drawn), for which the Activity was 1.8 µM in [1] and 6.2 µM in data set [2].

(Values after ChEMBL document CHEMBL1136108, “Benzoxazinones as PPARgamma agonists. part 1: SAR of three aromatic regions” (Bioorg Med Chem Lett, 2003).)
